mIAP inh – mouse IAP inhibition; purified mouse IAP, CDP-Star luminescence, 30 min; inhibition, % at 10 µM; hit rate 0.2% among 330,000;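 active = inhibition of at least 40% at 10 µM in the primary screen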;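 note: plate controls were DMSO with enzyme for no effect and no enzyme wells for full effect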
hIAP block – blocks human intestinal alkaline phosphatase; P09923; purified IAP, CDP-Star luminescence, 30 min; inhibition, % at 10 µM; hit rate 0.12% among 330,000; AID 2544;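 active = inhibition reaching a set limit with compound at 10 µM in the primary screen, cut at about 35% in these data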;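 note: plate controls were DMSO wells with enzyme for no effect and no-enzyme buffer wells for full effect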
Target sequence (P09923 whole entry, looked up): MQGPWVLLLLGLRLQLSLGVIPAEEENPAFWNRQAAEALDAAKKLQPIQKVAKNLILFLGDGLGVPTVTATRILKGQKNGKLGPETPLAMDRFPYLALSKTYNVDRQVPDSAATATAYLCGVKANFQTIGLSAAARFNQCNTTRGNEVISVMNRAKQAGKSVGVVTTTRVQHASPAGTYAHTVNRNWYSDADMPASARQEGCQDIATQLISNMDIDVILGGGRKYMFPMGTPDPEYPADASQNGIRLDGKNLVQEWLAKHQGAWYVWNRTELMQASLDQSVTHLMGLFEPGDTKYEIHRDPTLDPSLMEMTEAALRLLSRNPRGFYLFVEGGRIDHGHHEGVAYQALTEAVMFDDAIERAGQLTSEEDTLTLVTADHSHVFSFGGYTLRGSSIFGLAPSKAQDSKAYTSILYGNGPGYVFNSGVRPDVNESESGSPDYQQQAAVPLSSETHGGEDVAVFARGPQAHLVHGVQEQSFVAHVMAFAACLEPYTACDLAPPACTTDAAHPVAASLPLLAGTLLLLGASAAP
bIAP inh – intestinal alkaline phosphatase (bovine) inhibition; purified bovine IAP, CDP-star luminescence, 30 min; inhibition, % at 20 µM; 190,000 tested, under 10 active; AID 1019;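 active = over 50% inhibition of intestinal alkaline phosphatase at 20 µM in the single-dose screen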
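System: purified bovine intestinal alkaline phosphatase (IAP) enzyme; Input: IAP diluted 1/65,000,000 in the well; Measured by: CDP-star luminescence signal; Compound dosing: 20 µM single dose; Incubation: 30 min reaction at room temperature.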
hIAP act – increases human intestinal alkaline phosphatase activity | hit rate 0.16% among 330,000 | purified human IAP, CDP-Star luminescence, 30 min; stronger effect = higher value; 1 = vehicle-only enzyme, 0 = enzyme-free background | activation factor at 10 µM | P09923;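 active = activation factor of the enzyme at least 2-fold when tested at 20 µM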
bIAP act – increases bovine intestinal alkaline phosphatase activity. purified bovine IAP, CDP-star luminescence, 30 min; stronger effect = higher value; fold of DMSO-control signal, blank-subtracted. activation factor at 20 µM. hit rate 0.17% among 200,000;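 active = activation factor of 2 or more at 20 µM, a signal rise over negative controls twice the positive control's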
mIAP activ – mouse IAP activation; muIAP, CDP-Star luminescence, 30 min; stronger effect = higher value; 1 = vehicle-only enzyme signal, 0 = enzyme-free wells; activation factor at 10 µM; hit rate 0.24% among 330,000;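 active = activation factor of at least 2 at 20 µM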
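System: mouse IAP enzyme. Reagent: CDP-Star chemiluminescent phosphatase substrate. Benchmarks: DMSO wells, no-enzyme wells. Times: 30 min enzyme-substrate-compound incubation at room temperature. Detection: luminescence from enzymatic CDP-Star hydrolysis. Doses: test compounds delivered from DMSO solution.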
hIAP act confirm – human IAP activation confirmation. hit rate 10% among 880. activation (%Activity, negative = activation), % at 8.3 µM. purified IAP, CDP-Star luminescence, 30 min; stronger effect = lower value. shares compounds with hIAP act;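 active = at least twofold enzyme activation in any of six single-dose repeats, which the averaged readout prints as negative percent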
An asterisk follows results filed as active; x = no result given. A selection: hits, their analogues and other compounds. The true share with any hit is near 0.77%.

SMILES	mIAP inh	hIAP block	bIAP inh	hIAP act	bIAP act	mIAP activ	hIAP act confirm
CC1=C(C(=O)Nc2cc(C(=O)N(C)Cc3ccccc3)ccc2C)SCCO1	4	-2	x	1	x	0.96	x
COc1ccc(S(=O)(=O)NC2CCN(Cc3ccccc3)CC2)cc1NC(C)=O	0	11	x	0.89	x	1	x
O=C(NCC1CCCO1)c1ccc(Br)s1 (stereo unspecified)	2	40*	x	0.6	x	0.98	9
COc1ccc(CNC(=O)c2cc(-c3cc(C)ccc3O)n[nH]2)cc1	-70	-138	x	2.4*	x	1.7	-34
CCc1nc(CN2CCN(c3cc(C(F)(F)F)ccn3)CC2)c(C)[nH]1	-7	0	x	1	x	1.1	x
COc1cc(OC)cc(-c2nnc(Nc3nc4c(F)cccc4s3)o2)c1	19	-103	6	2*	0.9	0.81	-1
COc1cc(/C=C(\C#N)C(=O)N2CCOCC2)cc(Br)c1O	3	-16	-2	1.2	1	0.97	x
O=C(Nc1cccc(F)c1)C1CCCN(c2cnccn2)C1 (stereo unspecified)	4	1	x	0.99	x	0.96	x
COC(=O)c1ccccc1-c1c2ccc(=N)cc-2oc2cc(N)ccc12	-30	38*	x	0.62	x	1.3	35
O=C(Nc1cccc(-c2cccc(F)c2)c1)C1CCN(Cc2ccco2)CC1	-12	-129	x	2.3*	x	1.1	-9
CCC(C)c1ccc(C(C)NC(=S)NC2CCCCC2)cc1 (stereo unspecified)	-370	-256	x	3.6*	x	4.7*	-72
CN1CCN(c2oc(-c3ccccc3)nc2S(=O)(=O)c2ccc(Br)cc2)CC1	-15	12	x	0.88	x	1.2	x
Cn1nc(C(=O)NNC(=O)CCOc2ccc(C(C)(C)C)cc2)c2ccccc2c1=O	4	-114	x	2.1*	x	0.96	-19
O=C(Nc1cccc([N+](=O)[O-])c1)c1ccc2ccccc2c1O	9	9	x	0.91	x	0.91	x
O=C(CCCN1C(=O)C(c2ccccc2)Oc2cccnc21)NCCc1ccc(Cl)cc1 (stereo unspecified)	-14	-18	x	1.2	x	1.1	x
COc1cc(CNCc2ccccn2)ccc1OCc1ccc(Cl)cc1	-14	-20	12	1.2	0.9	1.1	x
CCn1nc(NS(=O)(=O)c2ccccc2)c2cc3ccc(C)cc3nc21	3	39*	x	0.61	x	0.97	-1
Nc1nc(-c2ccccc2)c(N=Nc2cccc3ccccc23)s1	30	35*	0	0.65	1	0.69	15
CCN(c1ccccc1)S(=O)(=O)c1ccc(N2CCN(c3ccc(O)cc3)CC2)nc1	10	1	x	0.99	x	0.9	x
CC(=O)c1ccc(OCCn2c(SCC(=O)O)nc3ccccc32)cc1	4	5	x	0.95	x	0.96	x
O=C(O)c1ccccc1C(=O)Nc1cc(-c2ccccc2)[nH]n1	12	39*	x	0.61	x	0.89	62
Cn1c(/C=C/c2cccc([N+](=O)[O-])c2)c([N+](=O)[O-])c(=O)n(C)c1=O	0	6	x	0.94	x	1	x
COc1cc(/C=C2\SC(=S)N(NC(=O)c3ccc(O)c(OC)c3)C2=O)ccc1O	26	46*	x	0.54	x	0.74	-50
Cc1nc(Nc2nc3c(c(=O)[nH]2)CCC3)nc2ccccc12	12	-177	x	2.8*	x	0.88	-78*
C=CCNC(=S)NNC(=O)c1ccc(OCCCC)cc1	9	-108	8	2.1*	0.9	0.91	2
N/C(=N\OC(=O)c1ccc([N+](=O)[O-])cc1)c1cccnc1	-4	2	6	0.98	0.9	1	x
O=C(C[n+]1ccc(Cc2ccccc2)cc1)Nc1ccccc1	-3	-9	9	1.1	0.9	1	x
